Results as given in publication PMC7305985 (Molecular cell, 2020).

Tests used:
[1] = test system: KAP1 target genes in shKAP1 HCT116 cells; experiment: Reconstitution assay, RT-qPCR of KAP1 target genes; type: cell-based
[2] = test system: KAP1 target gene promoters; experiment: FLAG ChIP-qPCR of reconstituted KAP1 proteins; type: cell-based; settings: shKAP1 HCT116, FLAG ChIP-qPCR, % Input, n=3, Figures 5I, 6F
Outline: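 Epitope-tagged KAP1 was re-expressed in shKAP1 HCT116 cells by 1 µg plasmid transfection over 48 hr. Anti-FLAG ChIP used 0.5% formaldehyde crosslinking (10 min) and 150 mM glycine quench. Beads were washed 4 times with each of RIPA, low-salt, high-salt, LiCl and TE buffers. Elution was 30 min at 65°C, de-crosslinking 4 hr at 65°C with proteinase K, and read-out was qPCR.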

[3] = test system: CDK9; experiment: Co-IP from HCT116 nuclear extracts: CDK9; type: binding; settings: Figure 6B
Outline: (§1)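 Tagged proteins were expressed in HCT116 cells by transfection for 48 hr. Nuclei were released by hypotonic swelling and 27-gauge needle lysis, then extracted for 45 min at 4°C in buffer C brought to 420 mM NaCl. Chromatin was digested with MNase (5 mM CaCl2, 10 min, 37°C). Clarified extract was bound to StrepTactin agarose for 2 hr at 4°C, washed 4X and eluted with desthiobiotin. Blots loaded 1% input.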

[4] = test system: Pol II (RPB1); experiment: AP / IP / co-IP from HCT116 nuclear extracts: Pol II; type: binding; settings: MNase, endogenous IP, Figures 2C, 2D, 6B
Outline: as §1

[5] = test system: SMAD2 at KAP1 target gene promoters; experiment: ChIP-qPCR of SMAD2 after reconstitution; type: cell-based; settings: shKAP1 HCT116 reconstituted, n=3, Figure 6F
Outline: (§2)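 shKAP1 HCT116 cells were transfected with 1 µg epitope-tagged plasmid (PolyJet) and harvested after 48 hr. Cells were crosslinked in 0.5% formaldehyde (10 min, room temperature), quenched with 150 mM glycine and lysed in Farnham buffer at 10×10^6 cells/mL. Beads were washed in RIPA, low-salt, high-salt (500 mM NaCl), LiCl and TE buffers, eluted in NaHCO3/SDS (30 min, 65°C) and de-crosslinked with proteinase K (4 hr, 65°C), then read by qPCR.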

[6] = test system: Pol II at KAP1 target gene promoters; experiment: ChIP-qPCR of Pol II after reconstitution; type: cell-based; settings: shKAP1 HCT116 reconstituted, n=3, Figure 6F
Outline: as §2

[7] = test system: SMAD2; experiment: AP / IP / co-IP from HCT116 nuclear extracts: SMAD2; type: binding; settings: Figures 3G–3I, 6B
Outline: as §1

[8] = test system: CDK9 at KAP1 target gene promoters; experiment: ChIP-qPCR of CDK9 after reconstitution; type: cell-based; settings: shKAP1 HCT116 reconstituted, n=3, Figure 6F
Outline: as §2

[9] = test system: KAP1 target genes in HCT116 (CDK9 inhibition); experiment: RT-qPCR of KAP1 target genes after flavopiridol treatment; type: cell-based; settings: HCT116, 1 μM, 2 and 4 hr; relative to DMSO, normalized to U6, n=3; Figure 2M

Q: What does the source list for “KAP1: wild-type KAP1, STREP- or FLAG-tagged”?
A: restoration of KAP1 target gene expression (WT and point mutants) ([1]; shKAP1 HCT116, 48 hr, relative to shNT+GFP, normalized to RPL19, n=3, Figure 5H): restored KAP1 target gene expression; restored expression of all tested genes over GFP-expressing cells ([1]; shKAP1 HCT116, n=3, Figure 6E): ~ 2 fold; localization to KAP1 target gene promoters [2]: able to localize to both C1 (SMAD2+) and C2/C3 (SMAD2-) gene promoters; localization to KAP1 target gene promoters ([2]; listed as WT KAP1): localized to all tested gene promoters; association with CDK9 in nuclear extracts [3]: associates with all three factors; association with Pol II in nuclear extracts [4]: co-purifies with both ectopically expressed and endogenous KAP1; promoter recruitment of SMAD2 [5]: only facilitated SMAD2 recruitment to C1 (SMAD2+) gene promoters; promoter recruitment of Pol II [6]: facilitate recruitment of Pol II and CDK9; association with SMAD2 in nuclear extracts [7]: interactions between ectopically expressed and endogenous proteins; association with SMAD2 in nuclear extracts ([7]; listed as WT KAP1): associates with all three factors; promoter recruitment of CDK9 [8]: facilitate recruitment of Pol II and CDK9

Q: How did the “expression of KAP1 target genes after flavopiridol” value [9] turn out when `CN1CC[C@H](c2c(O)cc(O)c3c(=O)cc(-c4ccccc4Cl)oc23)[C@H](O)C1` [flavopiridol, Flavopiridol] was run?
A: The value was “dampened expression of KAP1 target genes”.
